Reference: ChEMBL document CHEMBL5038571, “Design and Synthesis of EZH2-Based PROTACs to Degrade the PRC2 Complex for Targeting the Noncatalytic Activity of EZH2” (J Med Chem, 2021)
Calls of active or inactive are those of the source. No cut-off for these calls is given here.

Columns and labels:
[1] = molecular target: T1, Protein cereblon/Histone-lysine N-methyltransferase EZH2 (Homo sapiens) (UniProt Q15910+Q96SW2); test: PROTAC activity at CRBN E3 ligase/EZH2 in PRC2 complex in human SU-DHL-6 cells assessed as induction of RbAp48 degradation by measuring reduction in RbAp48 protein level at 1 uM incubated for 48 hrs by Western blot analysis; assay type: cell-based
In short: (§1)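 Cells cultured in DMEM or RPMI 1640 with 10% FBS and 1% penicillin-streptomycin, 37 °C, 5% CO2; exposed to 1 μM compound for 48 h. Lysates run on SDS-PAGE and transferred to nitrocellulose. Blocked 2 h in 5% skim milk, primary antibody overnight at 4 °C, then secondary antibody. Chemiluminescent detection of PRC2 subunits and H3K27me3.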

[2] = system: WSUDLCL2; test: Inhibition of PRC2 in human WSUDLCL2 cells assessed as suppression H3K27 trimethylation incubated for 48 hrs by Western blot analysis; assay type: cell-based
In short: (§2)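 Lysates run on SDS-PAGE and transferred to nitrocellulose. Membranes blocked with 5% skim milk for 2 h, primary antibody applied overnight at 4 °C, then secondary antibody and chemiluminescent detection of histone H3 methylation marks.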

[3] = molecular target: T1, Protein cereblon/Histone-lysine N-methyltransferase EZH2 (Homo sapiens); test: PROTAC activity at CRBN E3 ligase/EZH2 in PRC2 complex in human WSUDLCL2 cells assessed as induction of SUZ12 degradation at 1 uM measured up to 2 hrs by Western blot analysis; assay type: cell-based; conditions: time hrs <=2
[4] = molecular target: T1, Protein cereblon/Histone-lysine N-methyltransferase EZH2 (Homo sapiens); test: PROTAC activity at CRBN E3 ligase/EZH2 in PRC2 complex in human SU-DHL-6 cells assessed as induction of EZH2 degradation by measuring reduction in EZH2 protein level at 1 uM incubated for 48 hrs by Western blot analysis; assay type: cell-based; in short: as §1
[5] = molecular target: T1, Protein cereblon/Histone-lysine N-methyltransferase EZH2 (Homo sapiens); test: PROTAC activity at CRBN E3 ligase/EZH2 in PRC2 complex in human DU-145 cells assessed as induction of EZH2 degradation by measuring reduction in EZH2 protein level at 1 uM incubated for 48 hrs by Western blot analysis; assay type: cell-based
In short: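 Cancer cell lines exposed to 1 μM compound for 48 h. Lysates immunoblotted (SDS-PAGE, nitrocellulose, 5% milk block, primary antibody overnight at 4 °C) for EZH2, SUZ12, EED, RbAp48 and H3K27me3. Bands quantified by densitometry and normalized to GAPDH.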

[6] = molecular target: T1, Protein cereblon/Histone-lysine N-methyltransferase EZH2 (Homo sapiens); test: PROTAC activity at CRBN E3 ligase/EZH2 in PRC2 complex in human SU-DHL-6 cells assessed as induction of EED degradation by measuring reduction in EED protein level at 1 uM incubated for 48 hrs by Western blot analysis; assay type: cell-based; in short: as §1
[7] = molecular target: T1, Protein cereblon/Histone-lysine N-methyltransferase EZH2 (Homo sapiens); test: PROTAC activity at CRBN E3 ligase/EZH2 in PRC2 complex in human WSUDLCL2 cells assessed as reduction in H3K27me3 level at 1 uM incubated for 48 hrs by Western blot analysis relative to control; assay type: cell-based; parameters: scale not given: the % may be the effect or the level left
In short: (§3)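 WSU-DLCL-2 cells treated 48 h (1 μM for the single-concentration screen), lysed; SDS-PAGE, nitrocellulose transfer, 5% milk block, primary antibody 4 °C overnight, chemiluminescence. Bands quantified by densitometry, normalized to GAPDH, expressed relative to DMSO-treated cells; mean ± SD of three independent experiments, t-test.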

[8] = molecular target: T1, Protein cereblon/Histone-lysine N-methyltransferase EZH2 (Homo sapiens); test: PROTAC activity at CRBN E3 ligase/EZH2 in PRC2 complex in human SK-OV-3 cells assessed as induction of RpAb48 degradation by measuring reduction in RpAb48 protein level at 1 uM incubated for 48 hrs by Western blot analysis; assay type: cell-based; in short: as §1
[9] = system: WSUDLCL2; test: Effect on Histone H3 methylation in human WSUDLCL2 cells assessed as reduction in H3K9me3 levels at upto 10 uM incubated for 48 hrs by Western blot analysis; assay type: functional, cell-based; conditions: dose microM <=10, time 48.0 hrs; in short: as §2
[10] = molecular target: T1, Protein cereblon/Histone-lysine N-methyltransferase EZH2 (Homo sapiens); test: PROTAC activity at CRBN E3 ligase/EZH2 in PRC2 complex in human WSUDLCL2 cells assessed as induction of EZH2 degradation incubated for 48 hrs by Western blot analysis; assay type: cell-based; conditions: dose 1-10 µM; in short: as §3
[11] = molecular target: Histone-binding protein RBBP4 (Homo sapiens) (UniProt Q09028); test: Binding affinity to RbAp48 in human WSUDLCL2 cells assessed as thermal stability by measuring shift in temperature at 60 uM pretreated with proteasome inhibitor MG132 for 1 hr followed by compound addition incubated for 2 hrs by cellular thermal shift based Western blot analysis; assay type: cell-based
In short: (§4)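 Cellular thermal shift: cells suspended at 1.5 × 10⁶/mL and pretreated with MG-132 (5 μM, 1 h), then given 60 μM compound for 2 h with a DMSO control. Cells were lysed in RIPA with cocktail for 1 h. Supernatant aliquots were heated 6 min at 45, 48, 51, 54, 57 and 60 °C and centrifuged 15 min. Soluble protein was immunoblotted; bands quantified by densitometry; three independent experiments.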

[12] = molecular target: T1, Protein cereblon/Histone-lysine N-methyltransferase EZH2 (Homo sapiens); test: PROTAC activity at CRBN E3 ligase/EZH2 in PRC2 complex in human WSUDLCL2 cells assessed as induction of EZH2 degradation at 1 uM incubated for 48 hrs by Western blot analysis relative to control; assay type: cell-based
In short: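 WSU-DLCL-2 cells exposed to 1 μM compound for 48 h, with DMSO-treated cells as control. Bands quantified by densitometry and normalized to GAPDH. Mean SD from three independent experiments, t-test versus DMSO.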

[13] = molecular target: T1, Protein cereblon/Histone-lysine N-methyltransferase EZH2 (Homo sapiens); test: PROTAC activity at CRBN E3 ligase/EZH2 in PRC2 complex in human WSUDLCL2 cells assessed as downregulation of EZH2 expression at 1 uM pretreated with lenalidomide for 4 hrs followed by compound addition and measured after 48 hrs by Western blot analysis; assay type: cell-based
In short: (§5)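 WSU-DLCL-2 cells pretreated 4 h with the named inhibitor, then compound added and incubated a further 48 h. EZH2, SUZ12, EED and RbAp48 measured by western blot (nitrocellulose transfer, skim-milk block, primary antibody overnight at 4 °C, chemiluminescent detection).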

[14] = molecular target: Polycomb protein SUZ12 (Homo sapiens) (UniProt Q15022); test: Binding affinity to SUZ12 in human WSUDLCL2 cells assessed as thermal stability by measuring shift in temperature at 60 uM pretreated with proteasome inhibitor MG132 for 1 hr followed by compound addition incubated for 2 hrs by cellular thermal shift based Western blot analysis; assay type: cell-based; in short: as §4
[15] = molecular target: T1, Protein cereblon/Histone-lysine N-methyltransferase EZH2 (Homo sapiens); test: PROTAC activity at CRBN E3 ligase/EZH2 in PRC2 complex in human WSUDLCL2 cells assessed as downregulation of EZH2 expression at 1 uM pretreated with EED226 for 4 hrs followed by compound addition and measured after 48 hrs by Western blot analysis; assay type: cell-based; in short: as §5
[16] = system: NCI-H1299; test: Antiproliferative activity against human NCI-H1299 cells harboring SWI/SNF mutant assessed as inhibition of cell growth at 10 uM treated for 9 days by optical microscopic analysis; assay type: functional, cell-based; conditions: time 9.0 day
In short: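 Cells seeded at 5 × 10³ per well, grown 24 h, then exposed to compound at 10 μM for 9 days with medium refreshed. Cells were photographed and counted on days 1, 3, 5, 7 and 9. For lines 1-2, EZH2-targeting or control shRNA was induced in the cells. Mean SD of three independent experiments; t-test against control.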

[17] = molecular target: Polycomb protein EED (Homo sapiens) (UniProt O75530); test: Binding affinity to EED in human WSUDLCL2 cells assessed as thermal stability by measuring shift in temperature at 60 uM pretreated with proteasome inhibitor MG132 for 1 hr followed by compound addition incubated for 2 hrs by cellular thermal shift based Western blot analysis; assay type: cell-based; in short: as §4
Polycomb protein EED (Homo sapiens), sequence (O75530 2-441 limits assumed): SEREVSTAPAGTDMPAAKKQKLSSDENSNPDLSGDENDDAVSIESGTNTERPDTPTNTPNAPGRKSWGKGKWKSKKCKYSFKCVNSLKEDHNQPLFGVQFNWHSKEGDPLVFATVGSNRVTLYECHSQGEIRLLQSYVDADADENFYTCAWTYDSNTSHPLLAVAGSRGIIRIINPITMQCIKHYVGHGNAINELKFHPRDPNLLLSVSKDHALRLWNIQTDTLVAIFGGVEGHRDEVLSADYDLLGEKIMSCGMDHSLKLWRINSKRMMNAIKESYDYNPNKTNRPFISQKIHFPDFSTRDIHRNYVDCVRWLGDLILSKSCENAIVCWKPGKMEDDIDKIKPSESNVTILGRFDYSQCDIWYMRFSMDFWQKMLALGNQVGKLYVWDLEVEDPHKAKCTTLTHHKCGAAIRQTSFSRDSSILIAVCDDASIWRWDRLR

T1 sequence (Q15910 whole entry, looked up): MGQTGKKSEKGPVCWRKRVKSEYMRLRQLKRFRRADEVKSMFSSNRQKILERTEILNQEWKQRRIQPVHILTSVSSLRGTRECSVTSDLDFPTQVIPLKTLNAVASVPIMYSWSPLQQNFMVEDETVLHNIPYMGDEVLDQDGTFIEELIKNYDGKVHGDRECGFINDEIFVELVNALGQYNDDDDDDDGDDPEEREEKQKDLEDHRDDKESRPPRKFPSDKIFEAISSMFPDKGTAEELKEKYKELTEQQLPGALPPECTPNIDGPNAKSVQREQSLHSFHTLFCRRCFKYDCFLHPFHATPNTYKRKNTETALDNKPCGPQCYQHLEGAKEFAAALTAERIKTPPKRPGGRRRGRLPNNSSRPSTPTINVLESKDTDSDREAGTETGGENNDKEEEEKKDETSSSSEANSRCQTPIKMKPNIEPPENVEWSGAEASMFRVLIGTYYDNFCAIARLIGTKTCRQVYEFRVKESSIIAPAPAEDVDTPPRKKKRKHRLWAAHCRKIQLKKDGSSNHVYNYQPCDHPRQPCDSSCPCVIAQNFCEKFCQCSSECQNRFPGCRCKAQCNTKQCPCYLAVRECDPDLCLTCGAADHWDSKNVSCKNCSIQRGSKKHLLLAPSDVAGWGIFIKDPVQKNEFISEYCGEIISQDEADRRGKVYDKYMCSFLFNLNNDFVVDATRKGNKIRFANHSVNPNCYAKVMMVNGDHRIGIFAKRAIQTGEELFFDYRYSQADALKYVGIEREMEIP
T1 sequence (Q96SW2 whole entry, looked up): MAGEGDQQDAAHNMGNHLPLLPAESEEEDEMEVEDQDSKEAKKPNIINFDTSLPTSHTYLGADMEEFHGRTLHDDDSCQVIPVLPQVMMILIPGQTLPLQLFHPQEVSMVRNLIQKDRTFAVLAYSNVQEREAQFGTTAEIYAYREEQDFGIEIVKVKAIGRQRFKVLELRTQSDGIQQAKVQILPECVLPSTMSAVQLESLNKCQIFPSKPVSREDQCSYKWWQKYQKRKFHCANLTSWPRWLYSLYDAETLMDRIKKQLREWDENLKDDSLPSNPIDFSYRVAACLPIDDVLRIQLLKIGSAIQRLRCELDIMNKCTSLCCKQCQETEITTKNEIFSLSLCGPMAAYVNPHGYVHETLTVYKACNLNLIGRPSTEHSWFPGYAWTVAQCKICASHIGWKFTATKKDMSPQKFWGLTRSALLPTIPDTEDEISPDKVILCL
Histone-binding protein RBBP4 (Homo sapiens), sequence (Q09028 whole entry): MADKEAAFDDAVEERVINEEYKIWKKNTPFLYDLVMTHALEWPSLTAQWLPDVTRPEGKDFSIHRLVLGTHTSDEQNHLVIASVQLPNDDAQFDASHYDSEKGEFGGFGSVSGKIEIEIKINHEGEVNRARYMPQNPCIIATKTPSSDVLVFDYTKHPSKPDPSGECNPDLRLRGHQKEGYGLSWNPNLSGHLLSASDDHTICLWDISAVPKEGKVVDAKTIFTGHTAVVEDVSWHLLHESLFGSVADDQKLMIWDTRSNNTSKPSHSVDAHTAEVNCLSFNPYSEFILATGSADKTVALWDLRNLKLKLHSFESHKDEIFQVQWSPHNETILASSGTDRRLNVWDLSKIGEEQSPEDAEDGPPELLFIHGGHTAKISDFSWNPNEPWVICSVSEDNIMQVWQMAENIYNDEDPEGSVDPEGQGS
Polycomb protein SUZ12 (Homo sapiens), sequence (Q15022 whole entry): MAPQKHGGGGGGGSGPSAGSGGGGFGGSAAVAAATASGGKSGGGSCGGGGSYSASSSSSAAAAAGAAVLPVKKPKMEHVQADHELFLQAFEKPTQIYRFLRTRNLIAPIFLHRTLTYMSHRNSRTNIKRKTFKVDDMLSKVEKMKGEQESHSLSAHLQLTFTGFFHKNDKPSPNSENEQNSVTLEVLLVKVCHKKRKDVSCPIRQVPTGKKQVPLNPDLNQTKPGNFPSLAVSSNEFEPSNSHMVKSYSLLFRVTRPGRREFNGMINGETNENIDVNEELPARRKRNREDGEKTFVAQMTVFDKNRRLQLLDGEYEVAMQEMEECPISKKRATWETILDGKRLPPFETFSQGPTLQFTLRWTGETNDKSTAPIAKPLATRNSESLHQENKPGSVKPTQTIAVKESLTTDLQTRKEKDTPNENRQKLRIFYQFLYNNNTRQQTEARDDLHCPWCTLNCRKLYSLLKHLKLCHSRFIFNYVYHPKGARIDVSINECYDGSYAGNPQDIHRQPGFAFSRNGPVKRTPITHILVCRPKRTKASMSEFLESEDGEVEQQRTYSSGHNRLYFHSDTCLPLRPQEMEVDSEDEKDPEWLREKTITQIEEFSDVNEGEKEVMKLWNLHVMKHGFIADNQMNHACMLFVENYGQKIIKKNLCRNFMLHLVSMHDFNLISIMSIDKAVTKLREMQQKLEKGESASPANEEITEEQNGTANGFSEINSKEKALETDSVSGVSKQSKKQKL

Activity [1]: Active
Activity [3]: inactive
Activity [4]: Active
Activity [5]: Active
Activity [6]: Active
Activity [7]: 83%
Activity [8]: Active
Activity [10]: Dose-Dependent Effect
Activity [11]: inactive
Activity [12]: 72%
Activity [13]: inactive
Activity [14]: inactive
Activity [15]: Active
Activity [17]: inactive
Structure (SMILES): CCN(c1cc(-c2ccc(CN3CCN(CCCCCCCOc4cccc5c4C(=O)N(C4CCC(=O)NC4=O)C5=O)CC3)cc2)cc(C(=O)NCc2c(C)cc(C)[nH]c2=O)c1C)C1CCOCC1 (configuration not stated)
inhibition [2]: Dose-Dependent Effect
Activity [9]: inactive
Activity [16]: Active
